Source: PubChem
This is a sample that favours compounds with a hit; in the whole collection about 3.9% have one here.
HTR2A ag: agonists of mouse serotonin 5-HT2A receptor (HTR2A). 360,000 tested, 0.66% active. CHO-K1 mHTR2A beta-arrestin complementation, luminescence; percent of 30 µM serotonin response. AID 624169. activation, % at 7.6 µM;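 active = activation above a run cutoff, the mean activation of all tested compounds plus 3 SD, cut at about 14% in these data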;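 note: 0% = plate median of compound wells and 100% = 30 µM serotonin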
Target sequence (P35363 whole entry, looked up): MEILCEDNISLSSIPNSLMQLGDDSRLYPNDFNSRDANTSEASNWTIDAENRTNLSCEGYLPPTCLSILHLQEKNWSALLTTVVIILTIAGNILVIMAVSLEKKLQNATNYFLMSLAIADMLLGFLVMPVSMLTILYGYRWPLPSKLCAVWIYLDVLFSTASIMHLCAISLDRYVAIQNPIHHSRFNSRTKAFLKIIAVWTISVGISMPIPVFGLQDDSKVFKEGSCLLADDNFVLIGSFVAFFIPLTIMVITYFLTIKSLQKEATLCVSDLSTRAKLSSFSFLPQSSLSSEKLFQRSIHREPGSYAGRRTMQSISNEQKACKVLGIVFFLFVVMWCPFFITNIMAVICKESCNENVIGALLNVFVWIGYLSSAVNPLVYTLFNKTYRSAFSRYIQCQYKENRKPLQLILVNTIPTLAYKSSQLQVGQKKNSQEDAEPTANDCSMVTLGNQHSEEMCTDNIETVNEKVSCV
TAAR1 agonist: human TAAR1 agonism; CHO RD-HGA16 TAAR1, Fluo-8 calcium fluorescence; vehicle wells 0%, saturating PEA agonist 100%; activation, % at 3 µM; 360,000 tested, 0.99% active; AID 624467;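 active = activation above the mean activation of all test compounds in the run plus 3 SD, cut at about 38% in these data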
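Assay system – CHO-derived RD-HGA16 cells with stable Gα16 and human TAAR1 · Compound dosing – one-point dosing at 3 µM (nominal) · Incubation – 17-24 h seeding, 75 min 37 °C dye, 30 min RT · Measured by – kinetic Fluo-8 calcium fluorescence · Control set – DMSO vehicle as 0%, PEA at EC100 as 100% · Repeats – single well for each compound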
M1 ag: agonists of human M1 muscarinic receptor | CHO-K1 hM1, Fluo-8 calcium fluorescence, agonist mode; 0% DMSO, 100% acetylcholine EC100 | activation, % at 3 µM | 360,000 tested, 0.33% active | AID 588814;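 active = activation above the run's mean compound activation plus 3 SD, cut at about 16% in these data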;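 note: peak over basal fluorescence ratio within a 140 s kinetic read after compound addition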
CHRM1 antagonist: antagonists of human M1 muscarinic receptor | inhibition, % at 3 µM | 360,000 tested, 1.3% active | CHO-K1 hM1, Fluo-8 calcium fluorescence, ACh EC80 antagonist;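 active = percent inhibition above its own plate's cutoff, namely the mean of that plate's compound wells plus 3 SD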;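 note: peak over basal fluorescence ratio during 140 s after agonist addition; 0% = ACh EC80 plus DMSO and 100% = DMSO alone without agonist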
TAAR1 antagonist: human TAAR1 antagonism; 360,000 tested, 1.5% active; Q96RJ0; inhibition, % at 3 µM; CHO RD-HGA16 TAAR1, Fluo-8 calcium fluorescence, antagonist; AID 624466;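 active = inhibition above a per-plate cutoff, the mean inhibition of test compounds on that plate plus 3 SD, cut at about 49% in these data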;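 note: 0% = DMSO plus EC80 beta-PEA response and 100% = DMSO alone without agonist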
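Test system – hTAAR1-expressing CHO RD-HGA16 cells, Gα16-coupled · Reagent – β-PEA at EC80 concentration, post-compound challenge · Compound dosing – 3 µM, single point · Timing – 140 s kinetic read after compound, 140 s after agonist · Detection – Fluo-8 intracellular calcium dye fluorescence, real-time kinetic reads · Control set – DMSO and EC80 PEA controls · Repeats – n of 1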
M1 PAM: positive allosteric modulators of human M1 muscarinic receptor. CHO-K1 hM1, Fluo-8 calcium fluorescence, ACh EC20; 0% = ACh EC20, 100% = maximal ACh. activation, % at 3 µM. 360,000 tested, 0.088% active; in the data active = activation above about 19%, passing the limit was not always enough
An asterisk follows results filed as active; · = no result shown; ! = not confirmed by another sample.

SMILES | HTR2A ag | TAAR1 agonist | M1 ag | CHRM1 antagonist | TAAR1 antagonist | M1 PAM
Cc1c(CCOC(=O)C23CC4CC(CC(C4)C2)C3)sc[n+]1Cc1ccccc1 | -2.3 | -0.6 | -12.5 | 64.3* | 6.8 | -25.7
COc1ccc(C(C(=O)NC2CCCCC2)N(C(=O)CCl)c2cccc(Cl)c2)cc1 (stereo unspecified) | 9.6 | 7.5 | -5.4 | -8.0 | 0.8 | 10.8
COCc1[nH]nc2c1C(c1ccc3c(c1)OCO3)N(Cc1ccccc1)C2=O (stereo unspecified) | · | 0.8 | · | · | 9.1 | ·
CC(NC(=O)C1CCN(Cc2ccc(Oc3ccccc3)cc2)CC1)c1cccc2ccccc12 (stereo unspecified) | -5.3 | 24.9 | -1.6 | 1.6 | 49.1* | 0.4
S=C1Cc2ccccc2N1 | 9.9 | 42.6* | 1.3 | 2.7 | 3.1 | 7.2
COc1ccccc1-[n+]1c(C)cc(/C=C2\Sc3ccccc3N2C)cc1C | -4.5 | 22.2 | 36.1* | 82.8* | 29.8 | -24.4
CC(Cl)C(=O)Nc1cc(C(F)(F)F)ccc1N1CCOCC1 (stereo unspecified) | 0.5 | -1.5 | -6.4 | -4.2 | -12.6 | 5.8
COc1ccc(C(=O)NCCc2cccc(Cl)c2)cc1OC1CCN(C(C)=O)CC1 | 0.4 | 2.5 | 2.4 | -8.9 | 3.5 | 11.3
Cc1ccccc1C1(CCN2CCCCC2)CCOC(C)(C)C1 (stereo unspecified) | 2.7 | 4.5 | -12.7 | 51.9* | -7.6 | -25.9
COc1ccccc1C(CNC(=O)c1cccc(S(=O)(=O)NCc2ccccc2)c1)N(C)C (stereo unspecified) | 2.6 | 2.3 | -1.7 | 49.9* | -4.0 | -18.0
Cc1cccc(NC(=O)C(C)Oc2ccc(C)nc2[N+](=O)[O-])c1 (stereo unspecified) | 3.8 | 1.3 | -6.6 | -7.2 | 23.2 | 3.1
CC(C)c1ccc(/C=C2\SC(=O)N(CC(=O)NC3C=CS(=O)(=O)C3)C2=O)cc1 (stereo unspecified) | 7.0 | 8.6 | -0.5 | 43.4* | 0.7 | -14.7
COc1cc(/C=C2\CC/C(=C\c3ccc(OCCO)c(OC)c3)C2=O)ccc1OCCO | -3.6 | 29.1 | 32.4* | 16.2 | 43.4 | -15.6
O=C(Nc1cccc(Cl)c1)Nc1ccc(Br)cc1F | -4.3 | 6.0 | -0.7 | 32.6* | 18.9 | -18.3
CC(NC(=O)C1CC(=O)N(c2ccc3c(c2)OCCO3)C1)c1ccccc1 (stereo unspecified) | 3.7 | 1.0 | -2.2 | -14.3 | 7.4 | 4.2
CN(C)CCC=C1c2ccccc2CCc2ccccc21 | -5.8 | 6.9 | · | · | -7.8 | ·
CCOc1ccccc1C(=O)OC(C)C(=O)Nc1ccc(S(=O)(=O)N2CCCC2)cc1 (stereo unspecified) | -13.0 | -0.6 | -5.4 | 28.6* | -1.5 | -12.2
CCOC(=O)c1ccc(CNCc2ccccc2)cc1 | -2.8 | 5.6 | -11.5 | 51.5* | 4.1 | -24.1
CCCc1nn(C)c2c(=O)[nH]c(-c3cc(S(=O)(=O)Nc4ccc(NC(C)=O)cc4)ccc3OCC)nc12 | 2.6 | 0.9 | -4.2 | -16.6 | 12.0 | 9.2
O=C(COC(=O)c1ccc(Br)o1)Nc1ccc2c(c1)OCCO2 | 11.6 | 2.7 | -0.3 | -20.4 | 1.0 | 27.5*
CC(/C=N/NC(=O)c1ccncc1)=C\c1ccc(C(C)C)cc1 | 5.8 | 17.6 | 3.0 | 16.3 | 48.6* | -7.9
O=C(Cc1ccccc1)Nc1ccccc1C(=O)NCC1CCCO1 (stereo unspecified) | 1.4 | 0.5 | -2.2 | -8.2 | 10.6 | 6.7
COc1ccc(NC(=O)C2CCN(S(=O)(=O)c3ccc(OC)c(OC)c3)CC2)cc1 | 1.9 | 7.2 | 0.5 | -11.3 | -23.2 | 4.8
Cc1cc(C)n(CCCNC(=O)c2ccc(C)c(S(=O)(=O)N3CCOCC3)c2)n1 | 4.2 | 0.1 | -2.3 | -21.1 | -3.9 | 6.7
Fc1ccc(-c2[nH]ncc2CN(CC2CCC2)CC2CCCO2)c(F)c1 (stereo unspecified) | 1.0 | 0.0 | -7.8 | -9.1 | -3.3 | 7.0
SMILES | HTR2A ag | TAAR1 agonist | M1 ag | CHRM1 antagonist | TAAR1 antagonist | M1 PAM
O=[N+]([O-])c1cccc(/C(=N/N=C/c2ccccc2Br)C23CN4CN(CN(C4)C2)C3)c1 | 2.2 | 0.7 | -3.9 | 43.2* | 3.1 | -9.6
CN1C2CCC1CC(NC(=O)CSc1ccc(Cl)cc1)C2 (stereo unspecified) | -0.3 | 0.8 | -7.7 | 53.0* | -7.8 | -24.9
CCCCNc1c(-c2ccc(OC)c(SC(C)CC)c2)nc2cc(C)ccn12 (stereo unspecified) | -8.6 | 10.3 | -5.2 | 25.0 | 71.9*! | -16.9
O=C(CN(C1CCCCC1)S(=O)(=O)c1ccccc1)N1CCCC1 | 0.8 | -2.7 | -2.3 | -6.3 | -2.3 | 8.5
O=C(C(=O)N1CCCCC1)c1cn(CC(=O)N2CCCCCC2)c2ccccc12 | -3.2 | 0.1 | -3.2 | -2.0 | 5.3 | 5.7
COC(=O)[C@]1(CC(C)C)N[C@H](c2ccc(-c3ccc(C(C)=O)cc3)cc2)[C@@H]2C(=O)N(C)C(=O)[C@@H]21 | -1.7 | 4.5 | -1.6 | -5.4 | 3.4 | 29.5*
O=C(COC(=O)C12CC3CC(CC(Br)(C3)C1)C2)Nc1c(F)cccc1F | 3.6 | 8.4 | -1.9 | 4.9 | 13.8 | -4.5
Cc1ccc2c(c1)C1CN(C)CCC1N2S(=O)(=O)c1cccc(C(F)(F)F)c1 (stereo unspecified) | -12.2 | 10.5 | -6.2 | 1.9 | -36.1 | 2.5
CN1CCN(NC(=O)Nc2cccc(F)c2)CC1 | 4.6 | 12.2 | -2.6 | 30.9* | 8.7 | -12.8
O=C(c1cnc(N2CCN(c3ncccn3)CC2)c2ccccc12)N1CCN(c2ccccn2)CC1 | -1.2 | 18.1 | -0.9 | 15.3 | 61.0* | -18.1
NC(=O)c1sc2nnc(-c3ccccc3)c(-c3ccccc3)c2c1N | -2.8 | 18.0 | -0.1 | -2.3 | -4.1 | 1.5
CC1CCC(CN2CCN=C2Nc2ccccc2)CC1 (stereo unspecified) | -7.2 | 3.6 | -10.6 | 34.1* | 1.1 | -17.4
S=C(Nc1ccc(Br)cc1)Nc1ccc2c(c1)OCCO2 | -4.9 | 5.9 | -1.2 | 30.6* | -2.1 | -11.1
O=C(Nc1cccc(Cl)c1)Nc1cnccn1 | -3.8 | 6.9 | 2.6 | -3.0 | 5.4 | 0.4
Cc1c(C(=O)N/N=C/c2ccccn2)nnn1-c1nonc1N | 0.0 | -1.9 | -1.1 | -7.1 | -4.9 | 5.9
O=C1NC(=S)S/C1=C/c1ccc(N2CCOCC2)o1 | -1.4 | · | -2.6 | 12.3 | · | -2.4
CC1CC(C)CN(CCCCOc2ccc([N+](=O)[O-])cc2)C1 (stereo unspecified) | -2.4 | 3.1 | -8.1 | 24.0* | -17.1 | -24.1
